Measured values from the array DNA melting data of Ke et al. (doi:10.1101/2024.01.08.574731).

Key:
[1] = folding enthalpy; higher = less favourable; fluorescence melt of hairpins on a sequencing array, two-state fit; conditions: sodium 0.088 M
How it was run: (§1)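 Two-state fits, bootstrapped, provided melting temperature and folding enthalpy from Cy3 fluorescence normalised to pre-quench Cy3 and to control constructs. Library hairpins with annealed Cy3 and quencher oligos were imaged on a sequenced MiSeq flow cell in 50 mM Na-HEPES pH 8.0, 25 mM NaCl, at 2.5 °C intervals up to 60 °C. Four replicates were combined with inverse-variance weighting. A 9.35 °C upward shift was applied to fitted temperatures to match UV melts.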

[2] = melting temperature; fluorescence melt of hairpins on a sequencing array, two-state fit, raised by 9.35 °C to match UV melts; conditions: sodium 0.088 M
How it was run: as §1

Row | Sequence | folding enthalpy [1] | Tm [2]
1 | GCTACTACGAAAGTAAGC (((..(((....)))))) | -13.6 kcal/mol | 29.5 °C
2 | GTACCCCGAAAGGGTTAC (((.(((....))).))) | -19.6 kcal/mol | 41.8 °C
3 | GTGATCGAAAGATCTCAC ((((((....)))..))) | -11.4 kcal/mol | 39.1 °C
4 | GTTTCCCGAAAGGGAAC (((.(((....)))))) | -14.1 kcal/mol | 50.6 °C
5 | GCAGGGGGAAACCCCCGC ((.((((....)))).)) | -14.5 kcal/mol | 61.6 °C
6 | GCCATGCGAAAGCAAAGC ((..(((....)))..)) | -11.5 kcal/mol | 32.2 °C
7 | GCTAGGCGAAAGCCAGGC ((..(((....)))..)) | -16.8 kcal/mol | 54.9 °C
8 | GTTGCCGAAAGGCTAAAC ((((((....)))..))) | -9.35 kcal/mol | 34.5 °C
9 | GATCCTGAAAGGATC ((((((...)))))) | -38.7 kcal/mol | 65.9 °C
10 | GATCTAGCTGTAGATC ((((((....)))))) | -32.8 kcal/mol | 39.9 °C
11 | GGATGCACGAAAGTGTCC (((..(((....)))))) | -14 kcal/mol | 30.8 °C
12 | CGTACCGGAAACGGCACG (((.(((....))).))) | -39.9 kcal/mol | 50.2 °C
13 | GCGAAGAGTCGC ((((....)))) | -11.8 kcal/mol | 48.4 °C
14 | GTGTCCGAAAGGACTCAC ((((((....)))..))) | -10 kcal/mol | 39.4 °C
15 | GGTAGTGCGAAAGCAACC (((..(((....)))))) | -10.8 kcal/mol | 32 °C
16 | GCACGCTCGAAAGAGTGC (((..(((....)))))) | -20.9 kcal/mol | 50.2 °C
17 | GATCTGAGGTCAGATC ((((((....)))))) | -40.6 kcal/mol | 49.4 °C
18 | GCCCGCACGAAAGTGGGC (((..(((....)))))) | -24 kcal/mol | 57.4 °C
19 | GATCAACCATTGATC ((((((...)))))) | -29 kcal/mol | 38.8 °C
20 | GAAGACGAAAGTCTTTC ((((((....))).))) | -13.1 kcal/mol | 48.1 °C
21 | TGACGGAAACGTCA (((((....))))) | -23.7 kcal/mol | 52.5 °C
22 | GGCGGCGAAAGCCTGCC ((((((....))).))) | -18.9 kcal/mol | 68.5 °C
23 | GGTGCCCGAAAGGGTACC (((.(((....))).))) | -33.4 kcal/mol | 68.2 °C

Row | Sequence | folding enthalpy [1] | Tm [2]
24 | GGTAGTGGAAACGCTATC (.(((.(....).))).) | -15.7 kcal/mol | 30.8 °C
25 | GTCATGGGAAACTATGAC (((((.(....).))))) | -29.1 kcal/mol | 45 °C
26 | GTGGGTGGAAACACCTAC ((.((((....)))).)) | -21.3 kcal/mol | 51 °C
27 | GGCTGCGAAAGCAACGCC ((((((....)))..))) | -22.1 kcal/mol | 56.6 °C
28 | GGCGCCGAAAGGCGAGCC ((((((....)))..))) | -11.4 kcal/mol | 57.6 °C
29 | GATCAGGCCCCTGATC ((((((....)))))) | -46.1 kcal/mol | 53.1 °C
30 | GCCCCCGAAAGGGATGGC ((((((....)))..))) | -24.1 kcal/mol | 52.1 °C
31 | GAATAACGAAAGTTTTC (((.(((....)))))) | -13.7 kcal/mol | 29.7 °C
32 | GCGGACGAAAGTCGACGC ((((((....)))..))) | -27.3 kcal/mol | 54.8 °C
33 | GCATGCGGAAACGTGTGC (((..((....))..))) | -37.8 kcal/mol | 50.4 °C
34 | GAATGTGGAAACACACTC ((.((((....)))).)) | -11.6 kcal/mol | 29.8 °C
35 | GAAGACGAAAGTCCCTTC ((((((....)))..))) | -13.8 kcal/mol | 30.8 °C
36 | GGGAACCGAAAGGTCCC (((.(((....)))))) | -20.9 kcal/mol | 57.3 °C
37 | GCCGTTTCGAAAGAAGGC (((..(((....)))))) | -22.4 kcal/mol | 44.3 °C
38 | GCCGGCGAAAGCCTTGGC ((((((....)))..))) | -20.8 kcal/mol | 54.8 °C
39 | GATCCCTACGGGGATC ((((((....)))))) | -39.4 kcal/mol | 62.1 °C
40 | GCACTGGGAAACCAGTAC (.(((((....))))).) | -14.9 kcal/mol | 38.1 °C
41 | GCTTGTGCGAAAGCAAGC (((..(((....)))))) | -22.9 kcal/mol | 46.5 °C
42 | GGTCACGGAAACACGACC ((((..(....)..)))) | -18.5 kcal/mol | 34.5 °C
43 | GGGTTCGGAAACGAATCC ((.((((....)))).)) | -44 kcal/mol | 53.7 °C
44 | GATCCGGGGCCGGATC ((((((....)))))) | -41.4 kcal/mol | 61 °C
45 | CGAATACGGAAACGTTCG (((..(((....)))))) | -24.9 kcal/mol | 34 °C
46 | GGGTACGGAAACGTGCTC (.(.(((....))).).) | -21.5 kcal/mol | 43.1 °C

Row | Sequence | folding enthalpy [1] | Tm [2]
47 | GATGATGAAAATCATC ((((((....)))))) | -29 kcal/mol | 51.2 °C
48 | GAGGGCGGAAACGTCCTC ((((.((....)).)))) | -47 kcal/mol | 59.1 °C
49 | GCCCAGTCGAAAGACGGC (((..(((....)))))) | -13.4 kcal/mol | 49.3 °C
50 | GACACGCCGAAAGGCGTC (((..(((....)))))) | -6.56 kcal/mol | 33.8 °C
51 | GTAAGGTCGAAAGACTAC (((..(((....)))))) | -13.1 kcal/mol | 29.1 °C
52 | GGCAAGCGAAAGCTAGCC (((.(((....))).))) | -35.9 kcal/mol | 63.4 °C
53 | GTACGAGGAAACTCGTGC (.(((((....))))).) | -39.2 kcal/mol | 52 °C
54 | GCCATGAAAATGGC (((((....))))) | -28.1 kcal/mol | 60.6 °C
55 | GATCCTAAGTAGGATC ((((((....)))))) | -39.5 kcal/mol | 51.7 °C
56 | GGGTGTGGAAACATGCCC (((..((....))..))) | -28.4 kcal/mol | 47.7 °C
57 | GTGATACGAAAGTACCAC (((.(((....))).))) | -32.7 kcal/mol | 45.6 °C
58 | GTGTGGGGAAACCCATAC ((.((((....)))).)) | -30.9 kcal/mol | 49.2 °C
59 | GTGCACGAAAGTGACCAC ((((((....)))..))) | -12.7 kcal/mol | 41.3 °C
60 | GCGTGGCGAAAGCCGAGC ((..(((....)))..)) | -25.8 kcal/mol | 66.4 °C
61 | GCGCCCACGAAAGTGCGC (((..(((....)))))) | -35.2 kcal/mol | 56 °C
62 | GTCTATCCGAAAGGAGAC (((..(((....)))))) | -16.5 kcal/mol | 31.8 °C
63 | GGGAATGCGAAAGCACCC (((..(((....)))))) | -19.4 kcal/mol | 42.3 °C
64 | GGCGACGCGAAAGCGGCC (((..(((....)))))) | -11.1 kcal/mol | 57.6 °C
65 | GCCCAATCGAAAGATGGC (((..(((....)))))) | -24.9 kcal/mol | 43.3 °C
66 | CGCGACGGAAACGTGCG (((.(((....)))))) | -28.3 kcal/mol | 55.3 °C
67 | GTTCACGAAAGTGATAAC ((((((....)))..))) | -10.8 kcal/mol | 35 °C
68 | GCCAGGCGAAAGCCAAGC ((..(((....)))..)) | -13.3 kcal/mol | 44.8 °C
69 | CGGTCGGAAACGAGCCG ((((((....))).))) | -21.6 kcal/mol | 51.2 °C

Row | Sequence | folding enthalpy [1] | Tm [2]
70 | GAACTCGCGAAAGCGTTC (((..(((....)))))) | -12.5 kcal/mol | 27.4 °C
71 | GATCGGAAGACCGATC ((((((....)))))) | -29 kcal/mol | 52.8 °C
72 | GACCAGGGAAACCTGACC (..((((....))))..) | -10 kcal/mol | 30.1 °C
73 | GGCAAGACGAAAGTCGCC (((..(((....)))))) | -18.9 kcal/mol | 54.2 °C
74 | GGAACGTCGAAAGACTCC (((..(((....)))))) | -11.7 kcal/mol | 32.1 °C
75 | GTTATCGAAAGATATAAC ((((((....)))..))) | -11.3 kcal/mol | 29.3 °C
76 | GATCGTTTGAACGATC ((((((....)))))) | -29.1 kcal/mol | 54.2 °C
77 | GCAATGGGAAACTATTGC (((((.(....).))))) | -33.5 kcal/mol | 47 °C
78 | GATCATGTCGATGATC ((((((....)))))) | -37.1 kcal/mol | 51 °C
79 | GCATAGCGAAAGCAATGC ((((.((....)).)))) | -23.1 kcal/mol | 60.4 °C
80 | GATCTCACGAAAGTGATC (((..(((....)))))) | -9.7 kcal/mol | 30.2 °C
81 | GCAAGTGAAAACTTGC ((((((....)))))) | -35.4 kcal/mol | 61.5 °C
82 | GATCCGAGCCGGATC ((((((...)))))) | -44.5 kcal/mol | 56.3 °C
83 | GCGACTGCTCGC ((((....)))) | -16.5 kcal/mol | 50.4 °C
84 | GCTTAAGCGAAAGCTAGC (((..(((....)))))) | -17.6 kcal/mol | 40.5 °C
85 | GAAACGCGAAAGCGATTC (((.(((....))).))) | -28.3 kcal/mol | 50.8 °C
86 | GCCGTCGAAAGACTCGGC ((((((....)))..))) | -23.8 kcal/mol | 48.8 °C
87 | GCGTTCCTACGC ((((....)))) | -25.2 kcal/mol | 57.9 °C
88 | GGATTTGGAAACAAACCC ((.((((....)))).)) | -30.1 kcal/mol | 35.6 °C
89 | GATCTCCGAAAGGACATC (((.(((....))).))) | -17 kcal/mol | 30.4 °C
90 | GCTGCCGCGAAAGCGAGC (((..(((....)))))) | -9.35 kcal/mol | 57.6 °C
91 | GCGGAGCGAAAGCCCGGC ((.(.((....)).).)) | -10.5 kcal/mol | 53.5 °C
92 | GCCGTCGAAAGACCCGGC ((((((....)))..))) | -18.3 kcal/mol | 47.9 °C
